Published values of several laboratories.
Each line is one published result; the experiments were not run side by side.
Target: Serine/threonine-protein kinase PRP4 homolog (PRPF4B, Homo sapiens, UniProt Q13523)

| Structure (SMILES) | assay | setting | measurement | value |
| --- | --- | --- | --- | --- |
| CC(=O)c1c(NS(C)(=O)=O)c2cc(-c3ccc(Cl)cc3)c(-c3ccc(Cl)cc3Cl)nc2n(C)c1=O | cell-free assay, competition with immobilised ligand | 1 µM | remaining binding | 83% |
| Cc1ccc(C(=O)Nc2ccc(CN3CCN(C)CC3)c(C(F)(F)F)c2)cc1C#Cc1cnc2cccnn12 | enzyme activity, inhibitor | 23.5 nM | remaining activity | 91% |
| CCCCNc1ncc2c(-c3ccc(F)cc3)nn(C[C@H]3CC[C@H](N)CC3)c2n1 | target engagement in cells, inhibitor, chemoproteomics | 20 mM | inhibition | -1.2% |
| Cc1ccc(C(=O)NCc2ccsc2)cc1C#Cc1cn(C(C)C)c2ncnc(N)c12 | enzyme activity, inhibitor | 1 µM | activity vs control | 114% |
| COc1ccc2c(O[C@@H]3C[C@H]4C(=O)N[C@]5(C(=O)O)CC5/C=C\CCCCC[C@H](NC(=O)OC5CCCC5)C(=O)N4C3)cc(-c3csc(NC(=O)C(C)C)n3)nc2c1C (some centres unmarked) | cell-free assay, competition with immobilised ligand | 1 µM | remaining binding | 93% |
| Nc1ncnc2occ(-c3ccc(NC(=O)Nc4cc(C(F)(F)F)ccc4F)cc3)c12 | cell-free assay, inhibitor | 20 µM | remaining signal | 100% |
| CN1CC(Oc2cnc(C#N)cc2-c2ccn3nc(NC(=O)C4CC4)cc3c2)C1 | enzyme activity, inhibitor | 1 µM | inhibition | 3% |
| c1ccc(CNc2nc(N3CCOc4ccccc43)nc3c2CCCC3)cc1 | target engagement in cells, inhibitor, chemoproteomics | 20 mM | inhibition | -6.7% |
